From ChEMBL document CHEMBL2169747, “Synthesis and biological properties of highly sequence-specific-alkylating N-methylpyrrole-N-methylimidazole polyamide conjugates” (J Med Chem, 2012)
The source made the active and inactive calls. The calls are words filed in the database; no cut-off is given here.

Experiments:
[1] = test system: A549; experiment: Downregulation of NP_940865.1 gene expression in human A549 cells at 26 nM after 12 hrs by microarray analysis relative to control; assay type: functional
Summary of the method: (§1)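 A549 cells (RPMI-1640, 10% heat-inactivated FBS, penicillin/streptomycin, 37 °C, 5% CO2) seeded at 4 × 10^5 per 60 mm dish. Exposed 12 h to conjugate at 21, 26, 34 or 100 nM in medium with 0.1% DMSO, against 0.1% DMSO control. Whole-genome (~25 000 genes) expression profiled by microarray.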

[2] = test system: A549; experiment: Downregulation of ACTG gene expression in human A549 cells at 26 nM after 12 hrs by microarray analysis relative to control; assay type: functional
Summary of the method: (§2)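 A549 cells, 4 × 10^5 per 60 mm dish, were exposed to conjugate for 12 h in medium with 0.1% DMSO; vehicle control was 0.1% DMSO. Whole human genome (~25 000 genes) expression was profiled by microarray and expression compared with the control.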

[3] = Cytotoxicity against human EBC1 cells assessed as cell growth inhibition after 48 hrs by microplate reader analysis; assay type: functional, cell-based; conditions: EBC-1, 48 h
Summary of the method: (§3)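 Medium was RPMI-1640 for EBC-1, A549 and DU145, and DMEM for PC-3, SK-N-SH and K562. Both media had 10% heat-inactivated FBS plus penicillin/streptomycin; cells were kept at 37 °C, 5% CO2. Cells were seeded at 5000/well and given compound from DMSO stock (final 0.1% DMSO) for 48 h. Viability was read by WST-8 colorimetry, absorbance at 450 and 600 nm, and IC50 determined.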

[4] = test system: A549; experiment: Upregulation of PPM1D gene expression in human A549 cells at 26 nM after 12 hrs by microarray analysis relative to control; assay type: functional
Summary of the method: (§4)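 4 ×10^5 A549 cells seeded per 60 mm dish and treated 12 h with conjugate (21, 26, 34 or 100 nM) in medium; control medium contained 0.1% DMSO, with conjugates added as 0.1% DMSO solutions. Whole human genome (~25 000 genes) expression profiled by microarray against the DMSO control. A549 culture: RPMI-1640 with 10% heat-inactivated FBS, penicillin/streptomycin, 37 °C, 5% CO2.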

[5] = test system: A549; experiment: Antiangiogenic activity against human A549 cells; assay type: functional, cell-based
[6] = test system: A549; experiment: Downregulation of SLC4A4 gene expression in human A549 cells at 26 nM after 12 hrs by microarray analysis relative to control; assay type: functional; summary of the method: as §1
[7] = test system: DU-145; experiment: Cytotoxicity against human DU145 cells assessed as cell growth inhibition after 48 hrs by microplate reader analysis; assay type: functional, cell-based; conditions: DU-145, 48 h; summary of the method: as §3
[8] = test system: K562; experiment: Cytotoxicity against human K562 cells assessed as cell growth inhibition after 48 hrs by microplate reader analysis; assay type: functional, cell-based; conditions: K562, 48 h; summary of the method: as §3
[9] = test system: A549; experiment: Antitumor activity against human A549 cells xenografted in BALB/c-nu/nu mouse assessed as effect on tumor growth at 1.6 mg/kg, iv administered as liposomal conjugate for 14 days; assay type: functional, organism-based; set-up: dose 1.6 mg/kg
Summary of the method: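 Male BALB/c-nu/nu mice (5 weeks, 15−22 g) with subcutaneous right-subaxillary A549 or DU145 xenografts (3 × 10^6 cells/mouse), grouped by tumor size. Liposomes were made from a lipid film hydrated in water and bath-sonicated 2 h, giving 330 μg/mL conjugate in 17 mM lipid. A single 125 μL intravenous dose (41 μg/mouse) was given on day 0. Tumor size and weight were read every other day for 14 days. n = 5 or 6.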

[10] = test system: A549; experiment: Downregulation of EPM2A gene expression in human A549 cells at 26 nM after 12 hrs by microarray analysis relative to control; assay type: functional; summary of the method: as §2
[11] = test system: DU-145; experiment: Antiangiogenic activity against human DU145 cells; assay type: functional, cell-based
[12] = test system: A549; experiment: Antitumor activity against human A549 cells xenografted in BALB/c-nu/nu mouse assessed as effect on tumor growth at 0.50 mg/kg, ip for 14 days; assay type: functional, organism-based; set-up: dose 0.5 mg/kg
Summary of the method: (§5)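 Male BALB/c-nu/nu mice, 5 weeks old, 15−22 g. Cells were implanted subcutaneously in the right subaxillary region at 3 × 10^6 cells/mouse: 50 μL for A549, 100 μL for DU145, with HBSS and Matrigel used. Mice were grouped by tumor size. The naked conjugate was given intraperitoneally once on day 0 as 20 μL at 625 μg/mL in 100% DMSO (12.5 μg/mouse). Tumor size and weight were measured every other day for 14 days. n = 7 or 8.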

[13] = test system: A549; experiment: Upregulation of CDKN1A gene expression in human A549 cells at 26 nM after 12 hrs by microarray analysis relative to control; assay type: functional; summary of the method: as §4
[14] = test system: A549; experiment: Downregulation of TNIK gene expression in human A549 cells at 26 nM after 12 hrs by microarray analysis relative to control; assay type: functional; summary of the method: as §1
[15] = test system: DU-145; experiment: Antitumor activity against human DU145 cells xenografted in BALB/c-nu/nu mouse assessed as effect on tumor growth at 0.50 mg/kg, ip for 14 days; assay type: functional, organism-based; set-up: dose 0.5 mg/kg; summary of the method: as §5
[16] = test system: A549; experiment: Cytotoxicity against human A549 cells assessed as cell growth inhibition after 48 hrs by microplate reader analysis; assay type: functional, cell-based; conditions: A549, 48 h; summary of the method: as §3
[17] = test system: Nucleic Acid; experiment: Induction of calf thymus DNA cleavage at 10 to 25 nM after 12 h by PAGE analysis; assay type: nucleic-acid assay; conditions: in the assay text read “208-bp PCR fragment DNA” for “calf thymus DNA”
Summary of the method: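 5′-Texas Red-labeled 208 bp PCR fragments alkylated in 5.0 mM sodium phosphate (pH 7.0) with 10% DMF, room temperature, 12 h. Quenched with calf thymus DNA and heated 95 °C for 5 min under neutral conditions. Recovered DNA in formamide loading dye, heated 95 °C 20 min, then run on 6% denaturing polyacrylamide gel with 6.0 M urea at 1.5 kV, 40 °C.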

[18] = test system: SK-N-SH; experiment: Cytotoxicity against human SK-N-SH cells assessed as cell growth inhibition after 48 hrs by microplate reader analysis; assay type: functional, cell-based; summary of the method: as §3
[19] = test system: A549; experiment: Downregulation of XP_375606.2 gene expression in human A549 cells at 26 nM after 12 hrs by microarray analysis relative to control; assay type: functional; summary of the method: as §1
[20] = test system: PC-3; experiment: Cytotoxicity against human PC3 cells assessed as cell growth inhibition after 48 hrs by microplate reader analysis; assay type: functional, cell-based; conditions: PC-3, 48 h; summary of the method: as §3
[21] = test system: A549; experiment: Downregulation of NBEA gene expression in human A549 cells at 34 nM after 12 hrs by microarray analysis relative to control; assay type: functional; summary of the method: as §2
[22] = test system: A549; experiment: Downregulation of RABGAP1L gene expression in human A549 cells at 34 nM after 12 hrs by microarray analysis relative to control; assay type: functional; summary of the method: as §1
[23] = test system: A549; experiment: Downregulation of Q9P223 gene expression in human A549 cells at 34 nM after 12 hrs by microarray analysis relative to control; assay type: functional; summary of the method: as §1
[24] = test system: A549; experiment: Downregulation of ZNF407 gene expression in human A549 cells at 34 nM after 12 hrs by microarray analysis relative to control; assay type: functional; summary of the method: as §1
[25] = test system: A549; experiment: Downregulation of ZNF291 gene expression in human A549 cells at 34 nM after 12 hrs by microarray analysis relative to control; assay type: functional; summary of the method: as §1
[26] = test system: A549; experiment: Upregulation of BTG2 gene expression in human A549 cells at 34 nM after 12 hrs by microarray analysis relative to control; assay type: functional; summary of the method: as §4
[27] = test system: A549; experiment: Downregulation of NP_115632.1 gene expression in human A549 cells at 34 nM after 12 hrs by microarray analysis relative to control; assay type: functional; summary of the method: as §2
[28] = test system: A549; experiment: Downregulation of GTDC1 gene expression in human A549 cells at 34 nM after 12 hrs by microarray analysis relative to control; assay type: functional; summary of the method: as §2

| Activity [17] | SMILES | IC50 [3] [nM] | Activity [5] | IC50 [7] [nM] | IC50 [8] [nM] | Activity [9] | Activity [11] | Activity [12] | Activity [15] | IC50 [16] [nM] | IC50 [18] [nM] | IC50 [20] [nM] | other results |
| --- | --- | --- | --- | --- | --- | --- | --- | --- | --- | --- | --- | --- | --- |
| Active | CC(=O)Nc1cn(C)c(C(=O)Nc2cc(C(=O)Nc3cc(C(=O)NCCC(=O)Nc4cc(C(=O)NCCCC(=O)Nc5cc(C(=O)NCCC(=O)Nc6cn(C)c(C(=O)Nc7ccc8[nH]c(C(=O)N9CC(CCl)c%10c9cc(O)c9ccccc%109)cc8c7)n6)n(C)c5)n(C)c4)n(C)c3)n(C)c2)n1 (racemic) | 60.3 | inactive | 6.03 | 9.12 | inactive | inactive | inactive | inactive | 25.7 | 19.1 | 12.6 | fold change (FC) [1]: 0.322; fold change (FC) [2]: 0.311; fold change (FC) [4]: 5.7; fold change (FC) [6]: 0.273; fold change (FC) [10]: 0.353; fold change (FC) [13]: 8.2; fold change (FC) [14]: 0.312; fold change (FC) [19]: 0.35 |
| Active | CC(=O)Nc1cn(C)c(C(=O)Nc2cn(C)c(C(=O)Nc3cc(C(=O)NCCC(=O)Nc4cc(C(=O)NCCCC(=O)Nc5cn(C)c(C(=O)NCCC(=O)Nc6cn(C)c(C(=O)Nc7ccc8[nH]c(C(=O)N9CC(CCl)c%10c9cc(O)c9ccccc%109)cc8c7)n6)n5)n(C)c4)n(C)c3)n2)n1 (racemic) | 170 | inactive | 6.31 | 11.5 | inactive | inactive | inactive | inactive | 33.9 | 40.7 | 19.1 | fold change (FC) [21]: 0.152; fold change (FC) [22]: 0.276; fold change (FC) [23]: 0.258; fold change (FC) [24]: 0.241; fold change (FC) [25]: 0.311; fold change (FC) [26]: 9.7; fold change (FC) [27]: 0.273; fold change (FC) [28]: 0.307 |
